Test results reported in ChEMBL document CHEMBL1938381, “Design, synthesis, and structure-activity relationship studies of conformationally restricted mutilin 14-carbamates” (2012).
≈ marks a conversion by molar mass, not a printed value.

How the values were obtained:
Format in all cases: functional
Staphylococcus aureus [1] = experiment: Antibacterial activity against methicillin-susceptible Staphylococcus aureus by agar microdilution method
In short: (§1)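 MIC by agar microdilution following NCCLS standard M7-A6 (2003), tested against clinical isolates: MRSA n = 6, MRSE n = 5, MSSA n = 5, MSSE n = 5; values given as a single MIC or a range across isolates.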

Staphylococcus aureus [2] = experiment: Antibacterial activity against methicillin-resistant Staphylococcus aureus by agar microdilution method; in short: as §1
[3] = test system: Staphylococcus epidermidis; experiment: Antibacterial activity against methicillin-susceptible Staphylococcus epidermidis by agar microdilution method; in short: as §1
[4] = test system: Staphylococcus epidermidis; experiment: Antibacterial activity against methicillin-resistant Staphylococcus epidermidis by agar microdilution method; in short: as §1
Streptococcus pneumoniae [5] = experiment: Antibacterial activity against Streptococcus pneumoniae by agar microdilution method
In short: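 MIC read by agar microdilution following NCCLS standard M7-A6 (2003), against a panel of 3 Streptococcus pneumoniae clinical isolates. Values in µg/mL, given as a range where the isolates differed.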

Staphylococcus aureus [6] = experiment: Ratio of Linezolid MIC to compound MIC for methicillin-susceptible Staphylococcus aureus
[7] = test system: Staphylococcus epidermidis; experiment: Ratio of Linezolid MIC to compound MIC for methicillin-susceptible Staphylococcus epidermidis
Streptococcus pneumoniae [8] = experiment: Ratio of Linezolid MIC to compound MIC for Streptococcus pneumoniae

Structure (SMILES) | MIC (Staphylococcus aureus [1]) | MIC (Staphylococcus aureus [2]) | MIC [3] | MIC [4] | MIC (Streptococcus pneumoniae [5]) | Ratio (Staphylococcus aureus [6]) | Ratio [7] | Ratio (Streptococcus pneumoniae [8])
C=C[C@]1(C)C[C@@H](OC(=O)N2Cc3ccc(F)cc3C2=O)[C@]2(C)[C@H](C)CC[C@]3(CCC(=O)[C@H]32)[C@@H](C)[C@@H]1O | 0.125 µg/mL (≈ 0.251 µM) | 0.125 µg/mL (≈ 0.251 µM) | 0.125 µg/mL (≈ 0.251 µM) | 0.125 µg/mL (≈ 0.251 µM) | 0.125 µg/mL (≈ 0.251 µM) | 4 | 4 | 4
C=C[C@]1(C)C[C@@H](OC(=O)N2Cc3ccccc3C2=O)[C@]2(C)[C@H](C)CC[C@]3(CCC(=O)[C@H]32)[C@@H](C)[C@@H]1O | 0.125 µg/mL (≈ 0.261 µM) | 0.125 µg/mL (≈ 0.261 µM) | 0.125 µg/mL (≈ 0.261 µM) | 0.125 µg/mL (≈ 0.261 µM) | 0.125 µg/mL (≈ 0.261 µM) | 4 | 4 | 4
C=C[C@]1(C)C[C@@H](OC(=O)N2Cc3cc(N)ccc3C2=O)[C@]2(C)[C@H](C)CC[C@]3(CCC(=O)[C@H]32)[C@@H](C)[C@@H]1O | 0.125 µg/mL (≈ 0.253 µM) | 0.125 µg/mL (≈ 0.253 µM) | 0.125 µg/mL (≈ 0.253 µM) | 0.125 µg/mL (≈ 0.253 µM) | 0.125 µg/mL (≈ 0.253 µM) | 4 | 4 | 4
C=C[C@]1(C)C[C@@H](OC(=O)N2Cc3ccc(NC(=O)[C@@H]4CCCN4)cc3C2=O)[C@]2(C)[C@H](C)CC[C@]3(CCC(=O)[C@H]32)[C@@H](C)[C@@H]1O.Cl | 0.25 µg/mL | 0.25 µg/mL | 0.25 µg/mL | 0.25 µg/mL | 0.5 µg/mL | 4 | 4 | 4
C=C[C@]1(C)C[C@@H](OC(=O)N2CCc3cc(OC)c([N+](=O)[O-])cc3C2=O)[C@]2(C)[C@H](C)CC[C@]3(CCC(=O)[C@H]32)[C@@H](C)[C@@H]1O | 0.125 µg/mL (≈ 0.22 µM) | 0.25 µg/mL (≈ 0.44 µM) | 0.25 µg/mL (≈ 0.44 µM) | 0.25 µg/mL (≈ 0.44 µM) | 0.25 µg/mL (≈ 0.44 µM) | 4 | 4 | 4
